The source made the active and inactive calls. The rule behind the calls is not given here.
Experiments:
[1] = target: T1, Muscarinic acetylcholine receptor M4 (Homo sapiens) (UniProt P08173); assay: Positive allosteric modulation of human M4 receptor expressed in CHO cells coexpressing Gqi5 assessed as increase in acetylcholine-induced calcium mobilization relative to acetylcholine; type: functional, cell-based
T1 sequence (whole entry): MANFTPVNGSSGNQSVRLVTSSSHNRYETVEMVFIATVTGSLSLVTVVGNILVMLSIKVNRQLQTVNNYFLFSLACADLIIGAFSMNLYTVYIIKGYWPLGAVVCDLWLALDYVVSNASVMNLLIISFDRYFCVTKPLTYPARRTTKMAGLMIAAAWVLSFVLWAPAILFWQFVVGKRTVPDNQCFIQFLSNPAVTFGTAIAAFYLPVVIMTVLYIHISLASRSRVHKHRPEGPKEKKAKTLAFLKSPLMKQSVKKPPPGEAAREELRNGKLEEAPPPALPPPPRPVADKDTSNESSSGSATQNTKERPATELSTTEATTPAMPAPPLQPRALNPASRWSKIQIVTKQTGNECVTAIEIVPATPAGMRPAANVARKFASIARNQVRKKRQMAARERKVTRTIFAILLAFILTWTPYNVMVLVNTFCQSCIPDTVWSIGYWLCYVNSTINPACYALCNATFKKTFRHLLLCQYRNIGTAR
Summary of the method: (§1)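 Calcium mobilization in CHO cells expressing hM4 with Gqi5. Compound added in presence of a fixed EC20 concentration of acetylcholine. Values are means of three independent experiments, each run in triplicate.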

[2] = target: T2, Muscarinic acetylcholine receptor M4 (Homo sapiens, UniProt P08173); assay: Positive allosteric modulation of human M4 receptor expressed in CHO cells coexpressing Gqi5 assessed as increase in acetylcholine-induced calcium mobilization; type: functional, cell-based; summary of the method: as §1
T2 sequence (P08173 whole entry): T1 sequence (whole entry)

Cytochrome P450 2D6 = Cytochrome P450 2D6 (Homo sapiens, UniProt P10635); assay: Inhibition of CYP2D6 (unknown origin); type: ADME
Sequence of Cytochrome P450 2D6 (P10635 whole entry): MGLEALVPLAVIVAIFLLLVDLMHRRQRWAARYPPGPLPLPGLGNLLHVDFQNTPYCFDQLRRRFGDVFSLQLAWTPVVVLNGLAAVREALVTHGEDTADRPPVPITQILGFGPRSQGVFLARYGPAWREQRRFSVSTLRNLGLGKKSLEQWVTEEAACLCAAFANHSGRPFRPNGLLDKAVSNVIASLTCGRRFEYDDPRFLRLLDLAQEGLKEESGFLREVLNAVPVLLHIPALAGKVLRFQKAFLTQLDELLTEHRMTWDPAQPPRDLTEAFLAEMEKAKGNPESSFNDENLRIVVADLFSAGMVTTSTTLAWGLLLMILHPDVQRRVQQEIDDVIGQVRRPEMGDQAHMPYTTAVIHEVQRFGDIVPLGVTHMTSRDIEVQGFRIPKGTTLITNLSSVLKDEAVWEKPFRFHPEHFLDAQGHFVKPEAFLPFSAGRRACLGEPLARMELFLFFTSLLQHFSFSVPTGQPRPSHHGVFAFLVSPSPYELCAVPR

Cytochrome P450 3A4 = Cytochrome P450 3A4 (Homo sapiens, UniProt P08684); assay: Inhibition of CYP3A4 (unknown origin); type: ADME
Sequence of Cytochrome P450 3A4 (P08684 whole entry): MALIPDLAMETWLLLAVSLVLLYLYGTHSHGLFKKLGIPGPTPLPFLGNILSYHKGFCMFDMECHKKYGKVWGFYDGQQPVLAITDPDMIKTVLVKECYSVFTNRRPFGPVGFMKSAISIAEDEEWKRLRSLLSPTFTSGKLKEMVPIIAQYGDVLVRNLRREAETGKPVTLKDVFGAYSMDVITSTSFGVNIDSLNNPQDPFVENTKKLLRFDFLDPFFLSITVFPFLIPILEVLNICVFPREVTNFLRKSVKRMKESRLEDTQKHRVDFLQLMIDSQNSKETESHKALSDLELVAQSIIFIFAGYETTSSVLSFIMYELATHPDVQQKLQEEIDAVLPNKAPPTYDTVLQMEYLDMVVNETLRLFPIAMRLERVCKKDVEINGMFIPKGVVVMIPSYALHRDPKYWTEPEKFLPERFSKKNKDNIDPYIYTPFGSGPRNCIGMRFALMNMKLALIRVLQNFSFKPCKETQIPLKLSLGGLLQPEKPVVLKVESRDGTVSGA

Cytochrome P450 2C9 = Cytochrome P450 2C9 (Homo sapiens, UniProt P11712); assay: Inhibition of CYP2C9 (unknown origin); type: ADME
Sequence of Cytochrome P450 2C9 (P11712 whole entry): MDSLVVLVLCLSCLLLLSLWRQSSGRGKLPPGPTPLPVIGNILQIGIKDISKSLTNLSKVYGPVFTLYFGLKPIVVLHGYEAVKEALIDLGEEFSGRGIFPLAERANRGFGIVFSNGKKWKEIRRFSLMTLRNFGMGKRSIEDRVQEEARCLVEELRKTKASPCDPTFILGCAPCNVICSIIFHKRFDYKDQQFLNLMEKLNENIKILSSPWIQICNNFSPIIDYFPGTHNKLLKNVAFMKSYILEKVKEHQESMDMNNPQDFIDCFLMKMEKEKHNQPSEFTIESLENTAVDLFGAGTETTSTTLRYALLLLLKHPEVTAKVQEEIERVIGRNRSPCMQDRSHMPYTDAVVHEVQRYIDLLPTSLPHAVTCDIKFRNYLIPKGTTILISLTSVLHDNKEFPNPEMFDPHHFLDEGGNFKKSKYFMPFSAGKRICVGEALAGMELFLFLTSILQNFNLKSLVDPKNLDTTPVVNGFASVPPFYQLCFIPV

Rattus norvegicus [3] = assay: Volume of distribution at steady state […] in Sprague-Dawley rat at 0.1 to 1 mg/kg, iv; type: ADME, organism-based; settings: in vivo
Summary of the method: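 IV pharmacokinetics in Sprague-Dawley rats at 0.1–1.0 mg/kg. CLp, elimination t½ and Vss derived.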

[4] = Brain to plasma permeability coefficient, Kp of the compound in Sprague-Dawley rat at 0.1 to 0.2 mg/kg, iv measured at 0.25 hrs post dose; type: ADME, organism-based
Summary of the method: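 Sprague-Dawley rats were dosed IV at 0.1–0.2 mg/kg, with brain and plasma sampled at 0.25 hr. Brain:plasma Kp was calculated, with Kp,uu where unbound fractions were available.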

[5] = Unbound plasma concentration in human; type: ADME, cell-free
Rattus norvegicus [6] = assay: Elimination half-life in Sprague-Dawley rat at 0.1 to 1 mg/kg, iv; type: ADME, organism-based; settings: in vivo
[7] = Unbound plasma concentration in rat; type: ADME, cell-free
Cytochrome P450 1A2 = target: T3, Cytochrome P450 1A2 (Homo sapiens, UniProt P05177); assay: Inhibition of CYP1A2 (unknown origin); type: ADME
T3 sequence (P05177 whole entry): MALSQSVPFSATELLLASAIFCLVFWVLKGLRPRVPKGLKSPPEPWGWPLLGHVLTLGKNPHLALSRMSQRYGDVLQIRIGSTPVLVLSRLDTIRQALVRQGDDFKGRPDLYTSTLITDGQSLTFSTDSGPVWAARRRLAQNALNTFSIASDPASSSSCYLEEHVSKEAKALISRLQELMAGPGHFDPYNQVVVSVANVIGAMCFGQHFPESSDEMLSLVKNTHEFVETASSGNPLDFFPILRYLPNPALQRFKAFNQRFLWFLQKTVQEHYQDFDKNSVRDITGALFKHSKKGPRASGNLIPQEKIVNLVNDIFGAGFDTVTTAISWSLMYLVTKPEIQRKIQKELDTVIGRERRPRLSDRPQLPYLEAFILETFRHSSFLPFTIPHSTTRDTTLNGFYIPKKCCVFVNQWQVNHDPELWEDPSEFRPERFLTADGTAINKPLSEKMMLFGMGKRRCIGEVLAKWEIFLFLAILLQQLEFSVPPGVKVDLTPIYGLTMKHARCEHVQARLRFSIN

[8] = Ratio of unbound brain to plasma concentration in cynomolgus monkey at 145 MBq, iv measured at 2 hrs post dose by PET analysis; type: ADME, organism-based, Macaca fascicularis; settings: read-out: K(p,uu,brain)
Summary of the method: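 Whole and regional brain distribution of total and calculated unbound drug in one cynomolgus monkey. PET after a single IV dose of [18F]-labelled compound (145 MBq), with about 2 h of data acquisition post-dose.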

[9] = Brain to plasma permeability coefficient, Kp of the compound in cynomolgus monkey at 145 MBq, iv measured at 2 hrs post dose by PET analysis; type: ADME, organism-based, Macaca fascicularis
Summary of the method: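 PET study in one cynomolgus monkey given a single IV dose of [18F]-labelled compound (145 MBq), with roughly 2 hr of data acquisition after dosing. Whole and regional brain distribution of total and calculated unbound compound was determined.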

[10] = Ratio of unbound CSF to plasma concentration in cynomolgus monkey at 145 MBq, iv measured at 2 hrs post dose by PET analysis; type: ADME, organism-based, Macaca fascicularis
[11] = target: T1, Muscarinic acetylcholine receptor M4 (Homo sapiens); assay: Displacement of [3H]NMS from human M4 receptor
Summary of the method: (§2)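 Competition binding of ACh against [3H]-N-methylscopolamine at M4 of each species. Combined with ACh concentration-response fold-shift Ca2+ mobilization data to fit operational model parameters (KB, α, β). n=3–4, each in duplicate.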

Macaca fascicularis [12] = species: Macaca fascicularis; assay: Activity at cynomolgus monkey M2 receptor
Macaca fascicularis [13] = species: Macaca fascicularis; assay: Positive allosteric modulation of cynomolgus monkey M4 receptor assessed as increase in acetylcholine-induced calcium mobilization relative to acetylcholine
Summary of the method: (§3)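 M4 PAM concentration-response curves measured by calcium mobilization at the stated species' receptor. Potency reported as EC50/pEC50 and efficacy as % of acetylcholine maximum.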

Macaca fascicularis [14] = species: Macaca fascicularis; assay: Displacement of [3H]NMS from cynomolgus monkey M4 receptor; summary of the method: as §2
[15] = target: Muscarinic acetylcholine receptor M4 (Rattus norvegicus) (UniProt P08485); assay: Displacement of [3H]NMS from rat M4 receptor; summary of the method: as §2
Sequence of Muscarinic acetylcholine receptor M4 (Rattus norvegicus) (P08485 whole entry): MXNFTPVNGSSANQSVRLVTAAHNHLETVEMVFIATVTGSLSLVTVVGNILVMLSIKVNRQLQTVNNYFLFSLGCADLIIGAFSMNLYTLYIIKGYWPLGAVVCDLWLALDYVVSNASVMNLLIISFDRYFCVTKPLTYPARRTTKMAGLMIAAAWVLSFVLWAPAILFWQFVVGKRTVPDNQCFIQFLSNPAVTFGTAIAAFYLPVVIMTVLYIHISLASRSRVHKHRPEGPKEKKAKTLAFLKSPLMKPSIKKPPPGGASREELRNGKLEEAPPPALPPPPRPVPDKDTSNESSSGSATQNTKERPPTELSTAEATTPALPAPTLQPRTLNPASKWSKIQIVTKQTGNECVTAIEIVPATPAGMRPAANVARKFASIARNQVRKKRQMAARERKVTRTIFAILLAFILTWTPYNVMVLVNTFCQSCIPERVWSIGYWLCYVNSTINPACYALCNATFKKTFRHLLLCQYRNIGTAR

Rattus norvegicus [16] = species: Rattus norvegicus; assay: Activity at rat GABA-A receptor
Summary of the method: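 Rat GABAA receptor, benzodiazepine site, radioligand binding in a broad secondary pharmacology panel. IC50 taken from binding. Functional follow-up was run at 10 μM.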

[17] = target: Muscarinic acetylcholine receptor M4 (Rattus norvegicus) (UniProt P08485); assay: Positive allosteric modulation of rat M4 receptor assessed as increase in acetylcholine-induced calcium mobilization relative to acetylcholine; type: functional; summary of the method: as §3
Canis lupus familiaris [18] = species: Canis lupus familiaris; assay: Activity at dog M2 receptor
Canis lupus familiaris [19] = species: Canis lupus familiaris; assay: Positive allosteric modulation of dog M4 receptor assessed as increase in acetylcholine-induced calcium mobilization relative to acetylcholine; summary of the method: as §3

%max [1] [%]	EC50 ([2]; read-out: EC50) [nM]	EC50 ([2]; read-out: pEC50 (converted)) [nM]	Compound	other results
65	230	214	Cc1ncc(-c2ccc(CNC(=O)c3sc4nnc(C)c(C)c4c3N)cc2)cn1	–
79	64	–	Cc1nnc2sc(C(=O)NCc3ccc(-c4ccc(F)nc4)cc3)c(N)c2c1C	IC50 (Cytochrome P450 2D6): > 30000 nM; IC50 (Cytochrome P450 3A4): 25000 nM; IC50 (Cytochrome P450 2C9): 26000 nM; Vdss (Rattus norvegicus [3]): 0.6 L/kg; Kp [4]: 0.13; fraction unbound [5]: 0.023; beta t1/2 (Rattus norvegicus [6]): 28.8 min; fraction unbound [7]: 0.004; IC50 (Cytochrome P450 1A2): 790 nM
49	319	295	Cc1nnc2sc(C(=O)NCc3ccc(-c4ccccc4)cc3)c(N)c2c1C	–
63	159	–	Cc1nnc2sc(C(=O)NCc3ccc(-c4cnccn4)cc3)c(N)c2c1C	–
75	232	214	Cc1nnc2sc(C(=O)NCc3ccc(-c4ccccn4)cc3)c(N)c2c1C	–
86	1720	1550	Cc1nnc2sc(C(=O)NCc3ccc(-c4ccncc4F)cc3)c(N)c2c1C	–
–	–	–	Cc1nnc2sc(C(=O)NCc3ccc(-c4cccnc4[18F])cc3)c(N)c2c1C	Kp uu at 2 h [8]: 1.1; Kp [9]: 0.75; Kp uu at 2 h [10]: 1
74	–	–	Cc1nnc2sc(C(=O)NCc3ccc(-c4cccnc4F)cc3)c(N)c2c1C	Kb [11]: 2800 nM; Activity (Macaca fascicularis [12]): inactive; %max (Macaca fascicularis [13]): 64%; Kb (Macaca fascicularis [14]): 2100 nM; Kb [15]: 370 nM; Activity (Rattus norvegicus [16]): inactive; %max [17]: 72%; Activity (Canis lupus familiaris [18]): inactive; %max (Canis lupus familiaris [19]): 49%
82	187	182	Cc1nnc2sc(C(=O)NCc3ccc(Br)cc3)c(N)c2c1C	–
84	185	170	Cc1nnc2sc(C(=O)NCc3cccc(Br)c3)c(N)c2c1C	–
